The values below come from ChEMBL document CHEMBL2331538, “Identification of inhibitors against interaction between pro-inflammatory sPLA2-IIA protein and integrin αvβ3” (Bioorg Med Chem Lett, 2013).

pIC50: −log10 of the molar value. Calls of active or inactive are those of the source. The rule behind the calls is not given here.

For experiment [1], the target named is T1, Phospholipase A2, membrane associated (Homo sapiens, UniProt P14555).
T1 sequence (P14555 whole entry): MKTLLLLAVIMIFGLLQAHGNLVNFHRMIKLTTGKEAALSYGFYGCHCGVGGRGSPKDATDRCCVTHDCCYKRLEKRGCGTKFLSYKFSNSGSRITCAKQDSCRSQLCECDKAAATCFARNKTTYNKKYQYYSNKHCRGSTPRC
Nature of the experiment: Inhibition of sPLA2-IIA (unknown origin)-integrin alphaVbeta3 interaction in human K562 cells pretreated for 30 mins to immobilized sPLA2 before adding cells by phosphatase assay. The class given is cell-based. In short, it runs like this:
(§1)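 Wells coated with sPLA2-IIA and blocked with BSA were preincubated with compound (10 to 500 μM) for 30 min. Integrin αvβ3-transfected K562 erythroleukemia cells were then added for 1 h at 37 °C, and bound cells were quantified by phosphatase assay. IC50 and maximum inhibition were derived from dose-response experiments.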

Experiment [2] addresses T2, Phospholipase A2, membrane associated (Homo sapiens) (UniProt P14555).
T2 sequence (whole entry): T1 sequence (P14555 whole entry)
Nature of the experiment: Inhibition of sPLA2-IIA (unknown origin)-integrin alphaVbeta3 interaction in human K562 cells pretreated for 30 mins to immobilized sPLA2 before adding cells by phosphatase assay relative to BSA. In kind it is cell-based. The essentials: as §1

The target of experiment [3] is T2, Phospholipase A2, membrane associated (Homo sapiens). Kind of experiment: Inhibition of sPLA2-IIA (unknown origin)-induced migration of human U937 cells after 20 hrs by chemotaxis assay. As to conditions: U-937. In kind it is cell-based. The essentials:
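Modified Boyden chamber (Transwell) chemotaxis assay. The lower chamber held sPLA2-IIA (40 ng/ml) with compound (4 to 16 μM), and U937 monocytic cells were placed in the upper chamber for 20 h at 37 °C. Migrated cells were counted. Means ± SE, n=4.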

Experiment [4] has as its target T3, Disintegrin and metalloproteinase domain-containing protein 15 (Homo sapiens) (UniProt Q13444).
T3 sequence (whole entry): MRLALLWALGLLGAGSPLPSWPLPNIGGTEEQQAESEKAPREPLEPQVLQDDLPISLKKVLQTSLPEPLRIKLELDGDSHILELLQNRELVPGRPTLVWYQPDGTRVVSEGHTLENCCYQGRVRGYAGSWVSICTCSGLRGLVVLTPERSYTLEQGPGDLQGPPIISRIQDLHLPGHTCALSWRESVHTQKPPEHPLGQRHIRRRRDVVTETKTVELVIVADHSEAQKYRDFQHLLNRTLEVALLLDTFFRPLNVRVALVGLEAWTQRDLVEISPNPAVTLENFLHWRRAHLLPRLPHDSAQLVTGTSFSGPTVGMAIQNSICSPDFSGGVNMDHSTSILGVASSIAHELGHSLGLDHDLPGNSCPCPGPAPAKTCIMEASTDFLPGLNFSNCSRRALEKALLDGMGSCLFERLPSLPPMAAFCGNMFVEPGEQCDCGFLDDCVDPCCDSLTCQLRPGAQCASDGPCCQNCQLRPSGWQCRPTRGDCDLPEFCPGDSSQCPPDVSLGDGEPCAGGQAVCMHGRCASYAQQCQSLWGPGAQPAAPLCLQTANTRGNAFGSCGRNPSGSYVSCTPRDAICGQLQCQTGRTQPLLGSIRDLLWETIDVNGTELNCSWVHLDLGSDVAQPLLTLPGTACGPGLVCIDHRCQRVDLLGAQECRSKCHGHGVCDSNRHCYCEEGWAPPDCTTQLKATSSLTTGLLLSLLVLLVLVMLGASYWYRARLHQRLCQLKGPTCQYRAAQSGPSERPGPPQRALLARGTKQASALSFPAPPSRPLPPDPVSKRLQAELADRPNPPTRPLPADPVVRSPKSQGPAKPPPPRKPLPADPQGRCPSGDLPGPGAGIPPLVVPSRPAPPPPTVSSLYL
Kind of experiment: Inhibition of ADAM15 (unknown origin)-integrin alphaVbeta3 interaction in human K562 cells pretreated at 200 uM for 30 mins to immobilized sPLA2 before adding cells by phosphatase assay. In kind it is cell-based. The essentials:
(§2)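 Specificity adhesion assay using αvβ3-transfected K562 cells. Wells were coated with either ADAM15 or sPLA2-IIA and blocked with BSA. Compound was used at 200 μM. Adherent cells were quantified by phosphatase assay. Means ± S.E., n=3.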

Experiment [5] relates to U-937. Kind of experiment: Inhibition of sPLA2-IIA R47E/R100E mutant (unknown origin)-induced migration of human U937 cells after 20 hrs by chemotaxis assay. The class given is cell-based.
Experiment [6] addresses T2, Phospholipase A2, membrane associated (Homo sapiens). Kind of experiment: Inhibition of sPLA2-IIA (unknown origin)-integrin alphaVbeta3 interaction in human K562 cells pretreated at 200 uM for 30 mins to immobilized sPLA2 before adding cells by phosphatase assay. The class given is cell-based. In short, it runs like this: as §2
Experiment [7] deals with U-937. Kind of experiment: Inhibition of sPLA2-IIA (unknown origin)-induced migration of human U937 cells after 20 hrs by chemotaxis assay.

By pIC50 is commonly meant the negative decadic logarithm of the IC50, by convention in mol/L. For the compound `Cc1nc(NC(=O)c2ccccc2)sc1-c1cc(C(=O)NCC(=O)N[C@H](CCCN=C(N)N)C(=O)NCC(=O)O)[nH]n1`, in experiment [1], the pIC50 is 3.66.

`Cc1nc(NC(=O)c2ccccc2)sc1-c1cc(C(=O)NCC(=O)N[C@H](CCCN=C(N)N)C(=O)O)[nH]n1`: the pIC50 in experiment [1] was 3.58. In the case of `CC[C@H](C)[C@H](NC(=O)[C@@H](CC(=O)O)NC(=O)[C@H](Cc1c[nH]c2ccccc12)NC(=O)[C@H](C)NC(=O)c1cc(-c2sc(NC(=O)c3ccccc3)nc2C)n[nH]1)C(=O)O`, the Imax in experiment [2] came out at 85%. The inhibition result in experiment [3] is “Dose-dependent effect”. Also, the inhibition entry (in experiment [4]; with U-937 [5]) was “inactive” in each case. The pIC50 in experiment [1] was 4.70. The inhibition entry in experiment [6] was “Active”. With `C[C@H](NC(=O)[C@H](CCCCN)NC(=O)[C@H](Cc1ccc(O)cc1)NC(=O)[C@H](Cc1cnc[nH]1)NC(=O)c1cnccn1)C(=O)N[C@H](CC(N)=O)C(=O)N[C@H](C(=O)O)[C@@H](C)O`, in experiment [2], the Imax was less than 30%. With `Cc1nc(NC(=O)c2ccccc2)sc1-c1cc(C(=O)NCC(=O)N[C@H](CCCN=C(N)N)C(=O)NCC(=O)N[C@H](CC(=O)O)C(=O)N[C@H](CC(=O)O)C(=O)N[C@H](CC(=O)O)C(=O)O)[nH]n1`, the pIC50 in experiment [1] is 4.15. Take `Cc1nc(NC(=O)c2ccccc2)sc1-c1cc(C(=O)N[C@@H](C)C(=O)O)[nH]n1`: the Imax entry in experiment [2] was “inactive”.

Turning to `Cc1nc(NC(=O)c2ccccc2)sc1-c1cc(C(=O)O)[nH]n1`, the Imax result in experiment [2] is “inactive”. Consider `N=C(N)NCCC[C@@H](NC(=O)CN)C(=O)NCC(=O)N[C@H](CC(=O)O)C(=O)N[C@H](CC(=O)O)C(=O)N[C@H](CC(=O)O)C(=O)O`, for which the Imax entry in experiment [2] is “inactive”. For the compound `C[C@H](NC(=O)[C@@H](CCCNC(=N)N)NC(=O)[C@@H](CC(N)=O)NC(=O)[C@@H](CCCNC(=N)N)NC(=O)[C@@H](Cc1ccccc1)NC(=O)c1ccc2nn3c(c2c1)OCc1cc(Cl)ccc1-3)C(=O)N[C@@H](Cc1ccc(O)cc1)C(=O)O`, in experiment [2], the Imax was 71%. The pIC50 in experiment [1] is 4.07. `Cc1nc(NC(=O)c2ccccc2)sc1-c1cc(C(=O)NCC(=O)O)[nH]n1`: the Imax in experiment [2] amounted to 98%.

In the case of `N=C(N)NCCC[C@@H](NC(=O)c1csc(-c2ccccn2)n1)C(=O)N[C@@H](Cc1c[nH]c2ccccc12)C(=O)N[C@@H](CCC(=O)O)C(=O)N[C@H](Cc1ccccc1)C(=O)O`, the Imax in experiment [2] is less than 30%.

For `Cc1nc(NC(=O)c2ccccc2)sc1-c1cc(C(=O)NCC(=O)N[C@H](CCCNC(=N)N)C(=O)NCC(=O)N[C@H](CC(=O)O)C(=O)O)[nH]n1`, in experiment [2], the Imax came out at 87%. Same read-out and setting: as for `CC(C)[C@H](NC(=O)[C@@H]1CCCN1C(=O)[C@@H](CC(N)=O)NC(=O)[C@@H](CCCNC(=N)N)NC(=O)[C@H](CCCCN)NC(=O)[C@H](Cc1c[nH]c2ccccc12)NC(=O)c1csc(-c2ccccn2)n1)C(=O)O`, the figure is less than 30%. For `Cc1nc(NC(=O)c2ccccc2)sc1-c1cc(C(=O)NCC(=O)N[C@H](CCCN=C(N)N)C(=O)NCC(=O)N[C@H](CC(=O)O)C(=O)O)[nH]n1`, the pIC50 in experiment [1] was 3.81. As for `Cc1nc(NC(=O)c2ccccc2)sc1-c1cc(C(=O)NCC(=O)N[C@H](CCCNC(=N)N)C(=O)NCC(=O)O)[nH]n1`, the Imax in experiment [2] was found to be 81%. With `Cc1nc(NC(=O)c2ccccc2)sc1-c1cc(C(=O)N[C@@H](C)C(=O)N[C@@H](Cc2c[nH]c3ccccc23)C(=O)O)[nH]n1`, the Imax result in experiment [2] is “inactive”. Same read-out and setting: as for `Cc1nc(NC(=O)c2ccccc2)sc1-c1cc(C(=O)N[C@@H](C)C(=O)N[C@@H](Cc2c[nH]c3ccccc23)C(=O)N[C@H](CC(=O)O)C(=O)O)[nH]n1`, the entry is “inactive”. Regarding `CC(C)[C@H](NC(=O)CC1NC(=O)NC1=O)C(=O)N[C@H](CC(N)=O)C(=O)N[C@@H](Cc1c[nH]c2ccccc12)C(=O)N1CCC[C@H]1C(=O)N[C@@H](CCC(N)=O)C(=O)N[C@@H](CCC(N)=O)C(=O)O` (stereo partly specified), the Imax in experiment [2] is less than 30%. For the compound `Cc1nc(NC(=O)c2ccccc2)sc1-c1cc(C(=O)NCC(=O)N[C@H](CCCNC(=N)N)C(=O)O)[nH]n1`, the Imax in experiment [2] is 77%. Consider `CC[C@H](C)[C@H](NC(=O)[C@@H](CC(=O)O)NC(=O)[C@H](Cc1c[nH]c2ccccc12)NC(=O)[C@H](C)N)C(=O)O`, for which the Imax entry in experiment [2] is “inactive”. With `Cc1nc(NC(=O)c2ccccc2)sc1-c1cc(C(=O)NCC(=O)N[C@H](CCCNC(=N)N)C(=O)NCC(=O)N[C@H](CC(=O)O)C(=O)N[C@H](CC(=O)O)C(=O)N[C@H](CC(=O)O)C(=O)O)[nH]n1`, the Imax in experiment [2] came out at 93%. Besides, the inhibition result (in the experiment on U-937 [7]; in experiment [4]) was “inactive” throughout. Further, the inhibition entry in experiment [6] was “Active”. Consider `Cc1nc(NC(=O)c2ccccc2)sc1-c1cc(C(=O)NCC(=O)N[C@H](CCCNC(=N)N)C(=O)NCC(=O)N[C@H](CC(=O)O)C(=O)N[C@H](CC(=O)O)C(=O)O)[nH]n1`, for which the Imax entry in experiment [2] was “inactive”.
